Test results taken from PubChem BioAssay AID720543 (The Scripps Research Institute Molecular Screening Center, 2013).
Among all 370,000 compounds or so, about 2,000 (0.54%) were called active. The list comes from a sample in which actives are over-represented; it also holds similar structures and randomly drawn compounds. Unmarked numbers belong to inactive results.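 Rule for the calls: active = inhibition exceeding the mean over every tested compound plus 3 SD (cut at about 30% in these data); inactive = the rest.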

Molecular target: (Lyso)-N-acylphosphatidylethanolamine lipase (Mus musculus) (UniProt Q8VD66)
Sequence (Q8VD66 whole entry, looked up): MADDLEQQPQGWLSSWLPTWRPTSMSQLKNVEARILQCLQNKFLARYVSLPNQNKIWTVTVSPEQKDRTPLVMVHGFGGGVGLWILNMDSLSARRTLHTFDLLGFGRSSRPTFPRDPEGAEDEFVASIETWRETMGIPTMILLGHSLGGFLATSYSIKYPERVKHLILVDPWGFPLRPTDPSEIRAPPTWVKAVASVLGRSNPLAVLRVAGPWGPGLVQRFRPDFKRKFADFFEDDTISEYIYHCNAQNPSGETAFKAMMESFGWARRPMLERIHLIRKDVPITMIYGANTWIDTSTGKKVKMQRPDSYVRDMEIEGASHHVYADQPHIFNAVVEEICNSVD
Experiment: ABHD4 inhibitors, primary screen, biochemical, fluorescence polarization, mouse (AID 720543);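 note: 0% = plate median of compound wells and 100% = S159A mutant with DMSO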
Conditions: purified mABHD4, FP-Rh probe fluorescence polarization; at 8.92 µM; hits give high values
Procedure, shortened: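 Test system: mABHD4 protein | Buffer or medium: HEPES pH 7.0 buffer, 150 mM NaCl, 0.01% Pluronic F-127 | Probe or stimulus: FP-Rh fluorescent activity-based probe, added after compound pre-incubation | Timing: Pre-incubation 45 min, probe exposure 60 min, at 25 °C | Technique: Fluorescence polarization, excitation 525 nm, emission 598 nm, BODIPY TMR filters | Repeats: Single well per compound (singlicate)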

SMILES	inhibition
Cc1ccccc1CN1CCCCC(NC(=O)Nc2ccccc2F)C1=O (stereo unspecified)	3.77%
CCCCN1C(=O)/C(=C2/C=CC=CN2C)SC1=S	4.21%
Cc1ccc(Nc2ccccc2N)cc1	28.9%
c1coc(CCNc2ncnc3ccc(-c4ccc5c(c4)OCO5)cc23)c1	-22.8%
CN1C[C@]2(C=C3CCCCC3n3c(=O)n(-c4ccccc4)c(=O)n32)N=C1NC(=O)c1ccccc1 (stereo partly specified)	0.57%
Cc1ccc(S(=O)(=O)N[C@H](CO)C(C)C)cc1	-3.46%
Cc1ccc(C)c(NC(=O)NNC(=O)c2ccc3ccccc3c2O)c1	8.45%
Cc1c(NC(=O)C(=O)N/N=C/c2cccs2)c(=O)n(-c2ccccc2)n1C	3.46%
CC(C)(C)C(=O)OCc1nc(-c2ccc(O)c(O)c2)cs1	39.5% (active)
CC(=O)O[C@@]1(C(C)=O)CCC2[C@H]3C=C(C)C4=CC(=O)CC[C@@]4(C)C3CC[C@]21C (stereo partly specified)	5.34%
O=C1CCC([N+](=O)[O-])C(c2ccccc2Br)N1 (stereo unspecified)	-0.46%
CC1CCCCC1NC(=O)CSc1nnc(-c2ccncc2)n1CCCN(C)C (stereo unspecified)	18.4%
Cc1ccc(NS(=O)(=O)c2ccc3c(c2)n(C)c(=O)c(=O)n3C)c(C)c1	-1.8%
CCOc1ccc(Br)cc1CSC(=N)N	4.65%
COc1cc(NC(=S)NNC(=O)CC(C)C)c(OC)cc1Cl	1.23%
O=C(CSc1nc2ccccc2n1Cc1ccccc1Cl)N/N=C\c1c[nH]c2ccccc12	-14.1%
O=C(CCS(=O)(=O)c1ccccc1)Nc1ccc(Cl)c(Cl)c1	-9.05%
CSc1ccc(C=Nn2c(-c3ccc(F)cc3)n[nH]c2=S)cc1	0.61%
COc1ccc(-n2c(COc3ccccc3)nnc2SCC(=O)Nc2ccc3c(c2)OCO3)cc1	-9.7%
CC(=O)Nc1ccc(S(=O)(=O)NC(C)C(=O)OCC(=O)NC2CCCC2)cc1 (stereo unspecified)	-2.25%
COC(=O)[C@]12C[C@H](CC(=O)NCCc3ccccc3OC)C(=O)N(Cc3ccco3)C1=C[C@H](C(C)C)O[C@@H]2C1CC1	-4.62%
COC(=O)C[C@@H]1CC[C@@H]2[C@H](COc3ccc(NC(=O)c4cccc(F)c4)cc3C(=O)N2C)O1	-0.54%

SMILES	inhibition
CCOC(=O)C1=C(C)N=C2c3ccccc3C(=O)C2C1c1ccc(Br)cc1 (stereo unspecified)	46.9% (active)
O=C(CSc1nc2ccccc2s1)N=Nc1c(O)[nH]c2ccccc12	-11.2%
CC1(C)OC(=O)C2=C(C[C@@H](C3CC3)O[C@H]2CCc2cccc(Cl)c2)O1	-7.3%
Oc1ccc(N=Cc2c(O)ccc3ccccc23)cc1	51.1% (active)
O=C(CN(Cc1ccc(Br)cc1)S(=O)(=O)c1ccccc1)NCc1ccncc1	-0.4%
C[C@@H]1CN([C@@H](C)CO)C(=O)c2cccc(NC(=O)Nc3cccc4ccccc34)c2O[C@H]1CN(C)S(=O)(=O)c1ccccc1F	-0.79%
Cc1noc(C)c1C(=O)N(CC(=O)NC1CCCC1)Cc1ccccc1F	8.87%
CCOC(=O)C[C@H]1c2ccc(C(F)(F)F)cc2S(=O)(=O)N1c1ccccc1	-6.24%
COc1ccc(C(=O)NC(=S)N2CCCCC2c2cccnc2)cc1OC (stereo unspecified)	-3.67%
COc1cc(C(=O)Nn2c(O)c(C3=c4ccccc4=NC3=O)sc2=S)ccc1O	57.7% (active)
Cc1cccc(C(=O)NC(=S)N2CCN(c3ccc([N+](=O)[O-])cc3)CC2)c1	-5.02%
COC(=O)c1cccc(Cn2ccc3ccc(-c4ccc5ccn(C(=O)C6CCCCC6)c5c4)cc32)c1	3.18%
O=C(NCc1ccco1)C1CCCN(S(=O)(=O)c2cccc3nonc23)C1 (stereo unspecified)	5.79%
COC(=O)C1CN(CC(C)C)CCS(=O)(=O)N1Cc1ccc(C)cc1 (stereo unspecified)	2.37%
COC(=O)[C@]12C[C@H](CC(=O)NCc3ccccc3)C(=O)N(CCc3ccc(OC)c(OC)c3)C1=C[C@H](C(C)(C)C)O[C@@H]2C	4.6%
COc1ccc(Br)cc1CN(C)CC(=O)Nc1cc(Cl)cc(Cl)c1	6.47%
Clc1ccc(C2=CSC3=Nc4cccc5cccc(c45)N23)cc1	38.4% (active)
O=C(COc1ccc(Cl)cc1)NCCSc1ccccc1	-6.3%
O=S1(=O)c2ccc(Br)cc2-n2nncc2CN1Cc1cccc(Cl)c1	-5.52%
CC(=O)N1N=C(c2ccncc2)OC1(Cc1ccccc1)Cc1ccccc1	-3.49%
COc1ccccc1NC(=O)CCC(=O)OC(C)C(=O)c1ccccc1 (stereo unspecified)	4.06%
C[C@@H](NC(=O)OC(C)(C)C)c1nnc(S(=O)(=O)Cc2ccccc2)o1	11.2%

SMILES	inhibition
CC1=C(C/C=C(\C)CCCC(C)CCCC(C)CCCC(C)C)C(=O)c2ccccc2C1=O (stereo unspecified)	-0.54%
CC(=O)c1ccc(S(=O)(=O)NCC2CCN(C(=O)C(=O)c3cccs3)CC2)cc1	-4.2%
O=C(COC(=O)c1ncc(Cl)c(Cl)c1Cl)NC1CCS(=O)(=O)C1 (stereo unspecified)	2.44%
COC(=O)CC1CCc2cc(C)cc(C(CC(C)C)NC(=O)[C@H](CC(C)C)NC(=O)OCc3ccccc3)c2O1 (stereo partly specified)	1.24%
Oc1ccc2ccccc2c1N=Nc1nccs1	61.8% (active)
NC1=CC(=O)C(=O)c2cccnc21	59.2% (active)
CCCC1CCC2(CCCN2CCOC(=O)NCc2ccccc2)CC1 (stereo unspecified)	-7.41%
Cc1cc(/C=N/Nc2ccc([N+](=O)[O-])cn2)c(C)n1-c1cccc(C(=O)O)c1	45.6% (active)
COc1ccc(Br)cc1/C=N/Nc1ccc(S(=O)(=O)Nc2ccccc2C(=O)O)cc1[N+](=O)[O-]	38.4% (active)
O=C(NCc1cccs1)C1CCCN(S(=O)(=O)c2ccc([N+](=O)[O-])cc2)C1 (stereo unspecified)	4.68%
COC(=O)[C@]12C[C@H](CC(=O)NCCCCc3ccccc3)C(=O)N(Cc3ccc4c(c3)OCO4)C1=C[C@H](C(C)(C)C)O[C@@H]2C	0.01%
O=C(Nc1cc(Cl)cc(Cl)c1)OCCN1CCCC12CCC(c1ccccc1)CC2 (stereo unspecified)	2.15%
CCOc1cc(/C=C2/N=C(c3ccc(C(C)(C)C)cc3)OC2=O)cc(Cl)c1OS(C)(=O)=O	37.3% (active)
O=C(Nc1ccc(Br)cc1)OCCN1C(=O)CCC12CCC(c1ccccc1)CC2 (stereo unspecified)	0.58%
CN1c2ccc(C=O)c3c(C=O)ccc(c23)N(C)C1(C)C	64.5% (active)
CN(C)S(=O)(=O)c1cccc(C(=O)N/N=C\c2ccco2)c1	5.39%
COc1ccc(Cc2nc3ccc(C(=O)N4CCC(N(C)C)C4)cc3o2)cc1 (stereo unspecified)	-2.59%
CC(C)(C)c1ccc(C(=O)Nc2cc(Cl)c(Br)cc2C(=O)O)cc1	-156%
Cc1ccc(OCCOCCOc2ccc(Br)cc2/C=N\NC(=O)c2ccncc2)cc1	-84.8%
CCc1ccccc1NC(=S)Nc1cc(OC)c(NC(=O)C(C)C)cc1OC	33.4% (active)
Fc1ccc2nc(COCc3nc4ccc(F)cc4[nH]3)[nH]c2c1	-7.17%
O=C(COC(=O)c1ccc(O)cc1O)c1ccc2c(c1)OCCO2	36.5% (active)

SMILES	inhibition
CC(C)(C)c1ccc(S(=O)(=O)NC(=O)C2(C)CCN2C(=O)CC2CC2)cc1 (stereo unspecified)	-2.61%
CCCCCCSc1ccc(-c2nc3ccc(Cl)cn3c2NCc2ccccc2)cc1	30.7% (active)
Cc1ccc(S(=O)(=O)/N=S(\C)C(C)C)cc1 (stereo unspecified)	-2.12%
COC(=O)C(C)N(C#N)c1nc(C)nc(C)n1 (stereo unspecified)	-1.89%
Cc1ccc(C)c(NS(=O)(=O)c2ccc(OCC(=O)NCc3cccnc3)cc2)c1	-3.89%
CCCCc1c(-c2ccc(Br)cc2)ncn1CCc1ccccc1OC	-0.8%
O=C(c1cccc(C(F)(F)F)c1)N1CC[C@H]2[C@H](CCCN2Cc2cc(F)cc(F)c2)C1	-3.78%
O=C1COc2ccc(C(=O)COC(=O)c3ccccc3Cl)cc2N1	-1.93%
Cc1cc(NS(=O)(=O)c2ccc(NC(=O)CSc3nnc(SCc4ccc(F)cc4)s3)cc2)nc(C)n1	-21.5%
Nc1ccc(Nc2ccccc2)cc1	46.5% (active)
O=[N+]([O-])c1cc(S(=O)(=O)Nc2cccc(Cl)c2)ccc1N=Nc1c(O)[nH]c2ccccc12	7.74%
CCOc1[nH]n(-c2ccc(Cl)cc2)c(=O)c1C=Nc1ccc(O)cc1	37.3% (active)
O=C(O)c1ccccc1/C=N/Nc1ccc(S(=O)(=O)Nc2ccc(Cl)cc2)cc1[N+](=O)[O-]	43.8% (active)
CSc1nc2sc3c(c2c(=O)[nH]1)CCc1ccccc1-3	4.16%
C#CCCN([C@H](C(=O)OC)C(C)C)S(=O)(=O)c1ccc(F)cc1Br	-7.15%
CC(=O)OCCN1CCCC12CCC(c1ccccc1)CC2 (stereo unspecified)	0.33%
Cc1nnsc1C(=O)N/N=C/c1cccc(C(F)(F)F)c1	3.14%
C=CCN1C(C(=O)OC)CN(Cc2cn(Cc3ccccc3)nn2)CCS1(=O)=O (stereo unspecified)	-0.95%
Cc1cc(C(=O)N/N=C/c2ccc(O)c([N+](=O)[O-])c2)c(C)n1-c1ccc(F)cc1	37.5% (active)
CN(CCO)c1cccc2c1S(=O)(=O)N(Cc1cn(Cc3ccc(C(F)(F)F)cc3)nn1)Cc1ccccc1O2	1.41%
